Measured values as given in ChEMBL document CHEMBL1142992, “Discovery of diaryl imidazolidin-2-one derivatives, a novel class of muscarinic M3 selective antagonists (Part 1)” (J Med Chem, 2007).
Each block holds one molecule with its values, some of them ahead of it. Activity calls are given as the source filed them.

Tests used:
[1] = target: T1, Muscarinic acetylcholine receptor M2 (Homo sapiens, UniProt P08172); assay: Displacement of [3H]N-methyl-scopolamine from human muscarinic M2 receptor expressed in CHO K1 cells; assay type: cell-based
T1 sequence (P08172 whole entry): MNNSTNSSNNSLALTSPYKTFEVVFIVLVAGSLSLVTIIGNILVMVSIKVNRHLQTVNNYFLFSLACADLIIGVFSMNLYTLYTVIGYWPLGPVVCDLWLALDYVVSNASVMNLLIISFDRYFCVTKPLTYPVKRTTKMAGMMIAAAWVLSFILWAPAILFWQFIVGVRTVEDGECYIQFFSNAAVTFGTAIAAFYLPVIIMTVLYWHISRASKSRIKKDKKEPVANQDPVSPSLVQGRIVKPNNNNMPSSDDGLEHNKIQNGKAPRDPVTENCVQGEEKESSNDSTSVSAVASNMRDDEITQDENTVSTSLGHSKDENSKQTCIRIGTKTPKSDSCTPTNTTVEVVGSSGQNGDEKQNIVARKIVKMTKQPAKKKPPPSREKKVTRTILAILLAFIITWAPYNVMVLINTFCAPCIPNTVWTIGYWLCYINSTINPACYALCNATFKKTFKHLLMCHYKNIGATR
Outline: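 Membranes from CHO-K1 cells expressing human M2 receptor, homogenized and stored at -80 °C, resuspended in 50 mM Tris-HCl pH 7.4, 2.5 mM MgCl2, 1 mM EDTA. [3H]-N-methyl scopolamine 0.1-0.3 nM; nonspecific binding with cold N-methyl scopolamine. 10-point curves in duplicate, 60 min at room temperature, filtration through GF/B, scintillation counting.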

Cytochrome P450 2C9 = Cytochrome P450 2C9 (Homo sapiens, UniProt P11712); assay: Inhibition of human CYP2C9 expressed in insect cells; assay type: ADME
Sequence of Cytochrome P450 2C9 (P11712 whole entry, canonical isoform): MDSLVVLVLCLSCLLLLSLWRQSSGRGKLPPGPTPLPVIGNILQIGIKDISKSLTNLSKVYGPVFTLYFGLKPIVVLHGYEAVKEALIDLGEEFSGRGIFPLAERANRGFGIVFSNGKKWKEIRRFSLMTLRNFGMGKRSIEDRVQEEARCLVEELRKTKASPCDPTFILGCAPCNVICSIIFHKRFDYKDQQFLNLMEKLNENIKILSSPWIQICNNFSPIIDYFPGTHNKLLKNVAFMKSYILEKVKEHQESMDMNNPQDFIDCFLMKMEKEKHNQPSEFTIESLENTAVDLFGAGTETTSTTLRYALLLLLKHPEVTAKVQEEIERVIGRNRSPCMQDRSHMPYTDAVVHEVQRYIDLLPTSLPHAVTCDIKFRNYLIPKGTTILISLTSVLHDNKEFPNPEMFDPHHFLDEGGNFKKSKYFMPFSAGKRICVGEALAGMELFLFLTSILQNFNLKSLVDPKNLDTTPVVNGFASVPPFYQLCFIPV
Outline: (§1)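 Insect-cell microsomes expressing human CYP1A2, 2C9, 2C19, 2D6 or 3A4, each with an isoform-specific fluorogenic substrate in 0.35 M potassium phosphate pH 7.4. […] Inhibitor serially diluted; plates prewarmed 10 min at 37 °C. Reaction stopped with acetonitrile/Tris, read by fluorescence. IC50 from nonlinear regression. Positive controls: furafylline, sulfaphenazole, tranylcypromine, quinidine, ketoconazole.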

Cytochrome P450 2C19 = Cytochrome P450 2C19 (Homo sapiens, UniProt P33261); assay: Inhibition of human CYP2C19 expressed in insect cells; assay type: ADME; outline: as §1
Sequence of Cytochrome P450 2C19 (P33261 whole entry): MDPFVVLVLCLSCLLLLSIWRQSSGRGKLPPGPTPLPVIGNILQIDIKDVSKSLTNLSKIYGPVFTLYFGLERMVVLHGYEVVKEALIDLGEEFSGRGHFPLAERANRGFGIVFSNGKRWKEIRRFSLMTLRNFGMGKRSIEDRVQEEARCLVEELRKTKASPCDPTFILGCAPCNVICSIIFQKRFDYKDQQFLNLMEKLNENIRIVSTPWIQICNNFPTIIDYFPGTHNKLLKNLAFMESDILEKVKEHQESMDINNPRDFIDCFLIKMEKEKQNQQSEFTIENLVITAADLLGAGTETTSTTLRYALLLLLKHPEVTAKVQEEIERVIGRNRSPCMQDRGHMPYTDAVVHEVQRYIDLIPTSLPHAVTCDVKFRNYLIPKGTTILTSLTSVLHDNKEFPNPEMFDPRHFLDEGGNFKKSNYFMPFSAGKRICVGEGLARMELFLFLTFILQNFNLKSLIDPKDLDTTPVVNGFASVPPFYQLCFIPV

Cytochrome P450 2D6 = Cytochrome P450 2D6 (Homo sapiens, UniProt P10635); assay: Inhibition of human CYP2D6 expressed in insect cells; assay type: ADME; outline: as §1
Sequence of Cytochrome P450 2D6 (P10635 whole entry): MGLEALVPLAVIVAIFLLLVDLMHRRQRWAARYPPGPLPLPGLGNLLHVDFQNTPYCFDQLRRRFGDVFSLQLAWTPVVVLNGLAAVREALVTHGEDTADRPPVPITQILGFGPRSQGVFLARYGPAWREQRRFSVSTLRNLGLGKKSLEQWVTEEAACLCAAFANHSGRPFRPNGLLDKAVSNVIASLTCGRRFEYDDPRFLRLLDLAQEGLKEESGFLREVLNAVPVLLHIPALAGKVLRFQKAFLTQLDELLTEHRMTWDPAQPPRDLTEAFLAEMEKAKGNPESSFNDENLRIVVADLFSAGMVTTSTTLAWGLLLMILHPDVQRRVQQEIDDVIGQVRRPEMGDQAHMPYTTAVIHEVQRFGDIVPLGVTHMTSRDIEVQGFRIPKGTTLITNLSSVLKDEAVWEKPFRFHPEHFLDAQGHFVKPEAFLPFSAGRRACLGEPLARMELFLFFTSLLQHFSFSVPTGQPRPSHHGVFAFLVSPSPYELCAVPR

Cytochrome P450 3A4 = Cytochrome P450 3A4 (Homo sapiens, UniProt P08684); assay: Inhibition of human CYP3A4 expressed in insect cells; assay type: ADME; outline: as §1
Sequence of Cytochrome P450 3A4 (P08684 whole entry): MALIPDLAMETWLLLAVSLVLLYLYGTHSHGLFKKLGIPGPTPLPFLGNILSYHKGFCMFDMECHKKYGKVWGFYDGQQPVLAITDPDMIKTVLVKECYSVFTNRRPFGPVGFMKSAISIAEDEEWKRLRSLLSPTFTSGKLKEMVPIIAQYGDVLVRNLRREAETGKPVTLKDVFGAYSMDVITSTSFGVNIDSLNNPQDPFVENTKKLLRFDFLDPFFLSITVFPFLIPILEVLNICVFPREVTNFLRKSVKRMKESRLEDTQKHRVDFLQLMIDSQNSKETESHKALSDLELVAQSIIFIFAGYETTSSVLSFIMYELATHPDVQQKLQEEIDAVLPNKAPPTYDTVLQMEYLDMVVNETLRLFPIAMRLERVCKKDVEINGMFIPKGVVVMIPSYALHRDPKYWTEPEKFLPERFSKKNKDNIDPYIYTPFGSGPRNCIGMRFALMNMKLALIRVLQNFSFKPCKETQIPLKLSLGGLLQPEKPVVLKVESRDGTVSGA

[2] = Permeability across human Caco-2 cell membrane; assay type: ADME, cell-based
Outline: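 Caco-2 monolayers grown 21 days on polycarbonate inserts. Integrity checked by TEER (1000 Ω) and sodium fluorescein leakage. Compound at 50 µM in 1% DMSO applied apically, 2 h at 37 °C. Apical and basolateral samples measured by LC-MS/MS. Papp = CbVb/(C0·A·t).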

[3] = Intrinsic clearance in rat liver microsomes; assay type: ADME, Microsome
Outline: (§2)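 Human or rat liver microsomes at 0.5 mg/mL final, preincubated with 0.5 µM test compound in phosphate buffer pH 7.4 for 10 min at 37 °C. Clearance reported as mL/min/g liver.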

[4] = Intrinsic clearance in human liver microsomes; assay type: ADME, Microsome; outline: as §2
Cytochrome P450 1A2 = target: T2, Cytochrome P450 1A2 (Homo sapiens, UniProt P05177); assay: Inhibition of human CYP1A2 expressed in insect cells; assay type: ADME; outline: as §1
T2 sequence (P05177 whole entry): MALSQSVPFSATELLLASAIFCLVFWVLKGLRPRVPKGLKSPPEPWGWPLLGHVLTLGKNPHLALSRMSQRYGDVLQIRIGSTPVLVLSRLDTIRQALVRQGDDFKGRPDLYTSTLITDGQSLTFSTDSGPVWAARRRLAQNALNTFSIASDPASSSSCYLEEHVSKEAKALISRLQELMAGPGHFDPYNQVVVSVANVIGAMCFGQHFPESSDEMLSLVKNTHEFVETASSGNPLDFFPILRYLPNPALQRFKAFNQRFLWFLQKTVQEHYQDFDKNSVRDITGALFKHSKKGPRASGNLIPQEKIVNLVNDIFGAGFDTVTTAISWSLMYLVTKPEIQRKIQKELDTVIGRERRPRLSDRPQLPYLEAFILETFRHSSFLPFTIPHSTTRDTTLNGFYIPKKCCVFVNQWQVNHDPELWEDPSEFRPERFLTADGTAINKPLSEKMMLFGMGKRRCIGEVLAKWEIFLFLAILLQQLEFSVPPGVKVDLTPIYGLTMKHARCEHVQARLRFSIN

[5] = target: T3, Muscarinic acetylcholine receptor M2 (Homo sapiens) (UniProt P08172); assay: Displacement of [3H]N-methyl-scopolamine from human muscarinic M2 receptor expressed in CHO K1 cells at 10 uM; assay type: cell-based
T3 sequence (whole entry): T1 sequence (P08172 whole entry)

[6] = target: T4, Muscarinic acetylcholine receptor M2 (Rattus norvegicus) (UniProt P10980); assay: Antagonist activity at muscarinic M2 receptor in rat left atria assessed as contraction of methacholine-induced relaxation upto 0.1 uM relative to EFS; assay type: functional
T4 sequence (whole entry): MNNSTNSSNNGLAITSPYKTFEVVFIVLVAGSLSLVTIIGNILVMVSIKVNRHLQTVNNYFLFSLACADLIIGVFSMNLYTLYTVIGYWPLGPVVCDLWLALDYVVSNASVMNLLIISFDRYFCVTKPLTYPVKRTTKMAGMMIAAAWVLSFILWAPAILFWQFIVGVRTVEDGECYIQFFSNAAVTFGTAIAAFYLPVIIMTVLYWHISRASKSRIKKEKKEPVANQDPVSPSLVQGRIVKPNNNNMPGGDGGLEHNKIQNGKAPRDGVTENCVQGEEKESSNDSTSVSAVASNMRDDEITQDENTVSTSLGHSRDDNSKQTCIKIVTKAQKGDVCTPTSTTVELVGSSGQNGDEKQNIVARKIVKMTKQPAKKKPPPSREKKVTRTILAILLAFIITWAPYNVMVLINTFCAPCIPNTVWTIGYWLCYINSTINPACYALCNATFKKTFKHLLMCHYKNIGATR
Outline: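 Female rat left atrium in Krebs-Henseleit at 33 °C, resting tension 0.5 g, eserine 1 µM present. Paced by EFS at 1 Hz, 5 ms pulses, 1.5× threshold voltage to give a stable basal force. Methacholine concentration-response curves run alone or with antagonist at 0.01-0.1 µM. Response read as delta % of basal force of contraction; mean ± SEM, n = 6-7.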

[7] = target: Muscarinic acetylcholine receptor M3 (Homo sapiens) (UniProt P20309); assay: Displacement of [3H]N-methyl-scopolamine from human muscarinic M3 receptor expressed in CHO K1 cells at 10 uM; assay type: cell-based
Sequence of Muscarinic acetylcholine receptor M3 (Homo sapiens) (P20309 whole entry, looked up): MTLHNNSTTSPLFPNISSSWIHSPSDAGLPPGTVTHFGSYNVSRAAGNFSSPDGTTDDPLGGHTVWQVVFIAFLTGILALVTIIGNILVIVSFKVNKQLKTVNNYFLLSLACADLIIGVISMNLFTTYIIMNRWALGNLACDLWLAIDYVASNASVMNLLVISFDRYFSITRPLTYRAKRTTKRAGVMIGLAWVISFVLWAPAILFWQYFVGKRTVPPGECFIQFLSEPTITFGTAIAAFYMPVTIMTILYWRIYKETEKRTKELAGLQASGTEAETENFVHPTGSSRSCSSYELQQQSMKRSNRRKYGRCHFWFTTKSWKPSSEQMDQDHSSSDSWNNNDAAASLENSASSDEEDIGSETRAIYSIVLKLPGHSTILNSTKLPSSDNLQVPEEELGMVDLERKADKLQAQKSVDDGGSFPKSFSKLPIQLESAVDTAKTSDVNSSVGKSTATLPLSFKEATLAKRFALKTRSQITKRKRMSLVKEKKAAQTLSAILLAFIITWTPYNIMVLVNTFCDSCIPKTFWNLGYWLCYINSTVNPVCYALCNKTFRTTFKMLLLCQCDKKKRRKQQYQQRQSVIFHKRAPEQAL

[8] = target: Muscarinic acetylcholine receptor M3 (Rattus norvegicus) (UniProt P08483); details: filed as antagonist
Sequence of Muscarinic acetylcholine receptor M3 (Rattus norvegicus) (P08483 whole entry, looked up): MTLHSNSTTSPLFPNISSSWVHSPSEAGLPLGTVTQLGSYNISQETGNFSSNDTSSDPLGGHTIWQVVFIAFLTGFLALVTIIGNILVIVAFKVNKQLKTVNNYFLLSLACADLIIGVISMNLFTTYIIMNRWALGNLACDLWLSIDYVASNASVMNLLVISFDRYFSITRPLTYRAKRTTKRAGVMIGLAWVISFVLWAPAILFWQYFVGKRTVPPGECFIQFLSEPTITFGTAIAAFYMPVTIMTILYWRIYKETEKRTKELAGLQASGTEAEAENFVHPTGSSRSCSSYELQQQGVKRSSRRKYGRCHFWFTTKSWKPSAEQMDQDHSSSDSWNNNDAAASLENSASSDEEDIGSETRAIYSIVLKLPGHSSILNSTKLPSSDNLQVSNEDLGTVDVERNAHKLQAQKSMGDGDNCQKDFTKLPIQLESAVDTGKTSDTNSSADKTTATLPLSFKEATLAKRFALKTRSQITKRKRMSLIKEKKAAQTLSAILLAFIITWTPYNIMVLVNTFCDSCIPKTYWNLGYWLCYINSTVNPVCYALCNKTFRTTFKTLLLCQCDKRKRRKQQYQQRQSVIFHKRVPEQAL

SMILES: O=C1NC(c2ccc(F)cc2)(c2ccc(F)cc2)CN1C1CCN(Cc2cccc(Cl)c2)CC1
IC50 (Cytochrome P450 2C9): 4.2 µM
IC50 (Cytochrome P450 2C19): 17.7 µM
IC50 (Cytochrome P450 2D6): 5.3 µM
IC50 (Cytochrome P450 3A4): > 100 µM
Papp [2]: < 1 ×10⁻⁶ cm/s
CLint scaled [3]: 1.8 mL/min/g
CLint scaled [4]: 0.87 mL/min/g
IC50 (Cytochrome P450 1A2): > 100 µM

SMILES: O=C1NC(c2ccccc2)(c2ccccc2)CN1C1CCN(CCc2ccccc2)CC1
Ki [1]: 0.411 µM (antagonist)

SMILES: O=C1NC(c2ccccc2)(C2CCCCC2)CN1C1CCN(Cc2cccc(Cl)c2)CC1 (stereo unspecified)
Ki [1]: 0.515 µM (antagonist)

SMILES: O=C1NC(c2ccccc2)(c2ccccc2)CN1C1CCN(CCOc2ccccc2)CC1
Ki [1]: 0.328 µM (antagonist)

SMILES: O=C1NC(c2ccccc2)(c2ccccc2)CN1C1CCN(CC2CCCCC2)CC1
inhibition [5]: < 50%

SMILES: CN1C(=O)N(C2CCN(Cc3ccccc3)CC2)CC1(c1ccccc1)c1ccccc1
Ki [1]: 0.52 µM (antagonist)

SMILES: O=C1NC(c2ccccc2)(c2ccccc2)CN1C1CCN(c2ccccc2)CC1
inhibition [5]: < 50%

SMILES: O=C1NC(c2ccccc2)(c2ccccc2)C(=O)N1C1CCN(Cc2ccccc2)CC1
inhibition [5]: < 50%

SMILES: O=C1NC(c2ccc(F)cc2)(c2ccc(F)cc2)CN1C1CCN(Cc2cccc(F)c2)CC1
IC50 (Cytochrome P450 2C9): 7.3 µM
IC50 (Cytochrome P450 2C19): 17.4 µM
IC50 (Cytochrome P450 2D6): 12 µM
IC50 (Cytochrome P450 3A4): > 100 µM
Papp [2]: > 5 ×10⁻⁶ cm/s
CLint scaled [3]: 1.4 mL/min/g
CLint scaled [4]: 0.78 mL/min/g
IC50 (Cytochrome P450 1A2): > 100 µM

SMILES: O=C1NC(c2ccccc2)(c2ccccc2)CN1C1CCCN(Cc2ccccc2)C1 (stereo unspecified)
inhibition [5]: < 50%

SMILES: O=C1N(C2CCN(Cc3ccccc3)CC2)CC(c2ccccc2)N1Cc1ccccc1 (stereo unspecified)
Ki [1]: 0.629 µM (antagonist)

SMILES: O=C1NC(C2CCCCC2)(C2CCCCC2)CN1C1CCN(Cc2ccccc2)CC1
inhibition [7]: < 50%

SMILES: Cc1cccc(CN2CCC(N3CC(c4ccccc4)(C4CCCCC4)NC3=O)CC2)c1 (stereo unspecified)
Ki [1]: 0.166 µM (antagonist)

SMILES: O=C1OC(c2ccccc2)(c2ccccc2)CN1C1CCN(Cc2ccccc2)CC1
Ki [1]: 0.908 µM (antagonist)

SMILES: O=C1NC(c2ccccc2)(c2ccccc2)CN1C1CCCN(Cc2ccccc2)CC1 (stereo unspecified)
Ki [1]: 0.002 µM (antagonist)

SMILES: O=C1NC(c2ccccc2)(c2ccccc2)CN1C1CC2CCC(C1)N2Cc1ccccc1 (stereo unspecified)
Ki [1]: 0.065 µM (antagonist)

SMILES: O=C(c1cccc(Cl)c1)N1CCC(N2CC(c3ccccc3)(c3ccccc3)NC2=O)CC1
inhibition [7]: < 50%

SMILES: Cc1ccc(O)c([C@H](CCN(C(C)C)C(C)C)c2ccccc2)c1
pKb [8]: 8.86

SMILES: O=C1NC(c2ccccc2)(c2ccccc2)CN1C1CCN(Cc2cccc(O)c2)CC1
Ki [1]: 0.0479 µM (antagonist)

Other lines, results leading:

Ki [1]: 2.27 µM (antagonist)
SMILES: O=C1NC(c2ccccc2)(c2ccccc2)CN1[C@H]1CCN(Cc2ccccc2)C1

Ki [1]: 0.695 µM (antagonist)
SMILES: COc1cccc(CN2CCC(N3CC(c4ccccc4)(c4ccccc4)NC3=O)CC2)c1

inhibition [5]: < 50%
SMILES: O=C1NC(c2ccccc2)(c2ccccc2)CN1C1CCN(Cc2ccccc2Cl)CC1

IC50 (Cytochrome P450 2C9): 7 µM
IC50 (Cytochrome P450 2C19): 12.9 µM
IC50 (Cytochrome P450 2D6): 4.7 µM
IC50 (Cytochrome P450 3A4): 91.9 µM
Activity [6]: inactive
Papp [2]: > 5 ×10⁻⁶ cm/s
CLint scaled [3]: 2 mL/min/g
CLint scaled [4]: 0.56 mL/min/g
IC50 (Cytochrome P450 1A2): > 100 µM
SMILES: O=C1NC(c2ccc(F)cc2)(c2ccc(F)cc2)CN1C1CCN(Cc2ccccc2)CC1

inhibition [7]: < 50%
SMILES: O=C1NC(c2ccccc2)(c2ccccc2)CN1C1CCN(Cc2cc(Cl)cc(Cl)c2)CC1

inhibition [5]: < 50%
SMILES: O=C1NC(c2ccccc2)(c2ccccc2)CN1C1CCN(Cc2cccc(C(F)(F)F)c2)CC1

Ki [1]: 0.296 µM (antagonist)
SMILES: O=C1NC(c2ccccc2)(c2ccccc2)CN1C1CCN(Cc2ccc(Cl)cc2)CC1

Ki [1]: 0.302 µM (antagonist)
SMILES: O=C1NC(c2ccccc2)(c2ccccc2)CN1C1CCN(Cc2cccnc2)CC1

Ki [1]: 0.49 µM (antagonist)
SMILES: COc1ccc(CN2CCC(N3CC(c4ccccc4)(c4ccccc4)NC3=O)CC2)cc1

Papp [2]: > 5 ×10⁻⁶ cm/s
CLint scaled [3]: 23.7 mL/min/g
CLint scaled [4]: 2.3 mL/min/g
SMILES: O=C1NC(c2cccs2)(c2cccs2)CN1C1CCN(Cc2ccccc2)CC1

Papp [2]: ≤ 1 ×10⁻⁶ cm/s
CLint scaled [3]: 13.8 mL/min/g
CLint scaled [4]: 0.95 mL/min/g
SMILES: O=C1NC(c2cccs2)(c2cccs2)CN1C1CCN(Cc2cccc(F)c2)CC1

inhibition [5]: < 50%
SMILES: COc1ccccc1CN1CCC(N2CC(c3ccccc3)(c3ccccc3)NC2=O)CC1

Ki [1]: 0.927 µM (antagonist)
SMILES: O=C1NC(c2ccccc2)(c2ccccc2)CN1C1CCN(Cc2cccs2)CC1

Ki [1]: 0.0822 µM (antagonist)
SMILES: O=C1NC(c2ccccc2)(c2ccccc2)CN1[C@@H]1CCN(Cc2ccccc2)C1

inhibition [5]: < 50%
SMILES: O=C1NC(c2ccccc2)(c2ccccc2)CN1C1CCN(Cc2cccc(OC(F)(F)F)c2)CC1

inhibition [7]: < 50%
SMILES: C#CCN1CCC(N2CC(c3ccccc3)(c3ccccc3)NC2=O)CC1

Ki [1]: 2.95 µM (antagonist)
SMILES: O=C1NC(Cc2ccccc2)(Cc2ccccc2)CN1C1CCN(Cc2ccccc2)CC1

Ki [1]: 2.92 µM (antagonist)
SMILES: CN1CCC(N2CC(c3ccccc3)(c3ccccc3)NC2=O)CC1

inhibition [5]: < 50%
SMILES: O=C1NC(c2ccccc2)(c2ccccc2)CN1C1CCN(Cc2c[nH]cn2)CC1

Papp [2]: > 5 ×10⁻⁶ cm/s
CLint scaled [3]: 4.7 mL/min/g
CLint scaled [4]: 1.1 mL/min/g
SMILES: O=C1NC(c2ccccc2)(c2ccccc2)CN1C1CCN(Cc2ccccc2)CC1

Ki [1]: 0.302 µM (antagonist)
SMILES: O=C1NC(c2ccccc2)(c2ccccc2)CN1C1CCN(Cc2cccc(F)c2)CC1

inhibition [5]: < 50%
SMILES: N#Cc1cccc(CN2CCC(N3CC(c4ccccc4)(c4ccccc4)NC3=O)CC2)c1

Ki [1]: 0.182 µM (antagonist)
SMILES: Nc1cccc(CN2CCC(N3CC(c4ccccc4)(c4ccccc4)NC3=O)CC2)c1

inhibition [5]: < 50%
SMILES: COc1ccc(C2(c3ccc(OC)cc3)CN(C3CCN(Cc4ccccc4)CC3)C(=O)N2)cc1
